Source: PMC4229637 (British Journal of Cancer, 2014)
Where two headings read alike, the source gives them in different places.

What was measured:
[1] = Ridaforolimus concentration in whole blood; assay type: in vivo, human; settings: cycle 1 day 8; Dalotuzumab (10 mg kg^–1 QW)+ridaforolimus (20 mg QD × 5); N=4; some samples up to 2.5 h post dose
patients = settings: cited from earlier work; for main toxicities: single agent phase I
[2] = Dalotuzumab concentration in serum; assay type: in vivo, human; settings: for Serum dalotuzumab, Median / Serum dalotuzumab, Range: cycle 1 day 8
[3] = MK-2206 plasma concentration; assay type: in vivo, human; settings: for Plasma MK-2206, Median / Plasma MK-2206, Range: cycle 1 day 8
AKT1 = settings: read-out: IC50 AKT1; ref Yap et al, 2011; cited from earlier work
AKT2 = settings: read-out: IC50 AKT2; ref Yap et al, 2011; cited from earlier work
AKT3 = settings: read-out: IC50 AKT3; ref Yap et al, 2011; cited from earlier work
[4] = ref Biondo et al, 2011, Yap et al; cited from earlier work
[5] = MK-0752 plasma concentration; assay type: in vivo, human
In short: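 Test compound was given orally at 1800 mg once weekly with IV anti-IGF-1R antibody once weekly, in 28-day cycles. Pre-dose plasma was taken weekly during cycle 1 and on day 1 of subsequent cycles. Plasma levels were quantified by validated HPLC-MS/MS.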

[6] = Dalotuzumab (7.5 mg kg^–1 QW)+MK-0752 (1800 mg QW), N=4
[7] = Dalotuzumab (10 mg kg^–1 QW)+MK-0752 (1800 mg QW), N=11
[8] = Dalotuzumab (10 mg kg^–1 QW)+MK-2206 (90 mg QW), N=3
[9] = Dalotuzumab (10 mg kg^–1 QW)+MK-2206 (135 mg QW), N=8
[10] = Dalotuzumab (10 mg kg^–1 QW)+MK-2206 (150 mg QW), N=10
[11] = Dalotuzumab (10 mg kg^–1 QW)+MK-2206 (200 mg QW), N=3
[12] = Dalotuzumab (10 mg kg^–1 QW)+ridaforolimus (20 mg QD × 5), N=2
[13] = phase I clinical trial of single-agent dalotuzumab, ref Atzori et al, 2011
[14] = cycle 1 day 8, Dalotuzumab (7.5 mg kg^–1 QW)+MK-0752 (1800 mg QW), N=3

CO[C@H]1C[C@@H]2CC[C@@H](C)[C@@](O)(O2)C(=O)C(=O)N2CCCC[C@H]2C(=O)O[C@H]([C@H](C)C[C@@H]2CC[C@@H](OP(C)(C)=O)[C@H](OC)C2)CC(=O)[C@H](C)/C=C(\C)[C@@H](O)[C@@H](OC)C(=O)[C@H](C)C[C@H](C)/C=C/C=C/C=C/1C [Ridaforolimus]
Whole blood ridaforolimus, Median [1]: 86.7 ng ml^–1 | Whole blood ridaforolimus, Range [1]: 3.12–184 ng ml^–1 | RP2D (patients; IV, 5 days every 2 weeks, ref Mita et al, 2008): 12.5 mg daily | Main adverse events (patients; single agent phase I trials, ref Mita et al, 2013, Mita et al, 2008): mucositis, fatigue, rash, nausea, diarrhoea, myelosuppression, and dyslipidaemia

Dalotuzumab: humanised IgG1 monoclonal antibody that binds IGF-1R
Serum dalotuzumab, Median [2, 6]: 39.3 μg ml^–1 | Serum dalotuzumab, Range [2, 6]: 16.7–91.7 μg ml^–1 | Serum dalotuzumab, Median [2, 7]: 41.7 μg ml^–1 | Serum dalotuzumab, Range [2, 7]: 5.69–97.9 μg ml^–1 | Serum dalotuzumab, Median [2, 8]: 33.8 μg ml^–1 | Serum dalotuzumab, Range [2, 8]: 29.3–56.6 μg ml^–1 | Serum dalotuzumab, Median [2, 9]: 52.2 μg ml^–1 | Serum dalotuzumab, Range [2, 9]: 45.2–102 μg ml^–1 | Serum dalotuzumab, Median [2, 10]: 63.5 μg ml^–1 | Serum dalotuzumab, Range [2, 10]: 43.7–86.4 μg ml^–1 | Serum dalotuzumab, Median [2, 11]: 52.3 μg ml^–1 | Serum dalotuzumab, Range [2, 11]: 45.4–92.3 μg ml^–1 | Serum dalotuzumab, Median [2, 12]: 49.6 μg ml^–1 | Serum dalotuzumab, Range [2, 12]: 32.5–66.7 μg ml^–1 | Trough concentrations (Ctrough) after the first administration ([2]; dalotuzumab 7.5 and 10 mg kg^–1, generally exceeded the target threshold level): > 25 μg ml^–1 | Maximum tolerated dose (MTD) (patients; [13]): not reached | most common adverse events (patients; [13]): fatigue, hyperglycaemia, and back pain | recommended phase II dose (RP2D) (patients; [13]): 10 mg kg^–1 per week

NC1(c2ccc(-c3nc4ccn5c(=O)[nH]nc5c4cc3-c3ccccc3)cc2)CCC1 [MK-2206]
dose proportional increase of Ctrough levels ([3]; MK-2206 90, 135, 150, and 200 mg QW): not discernible | Plasma MK-2206, Median [3, 8]: 12.9 nmol l^–1 | Plasma MK-2206, Range [3, 8]: 10.3–20.4 nmol l^–1 | Plasma MK-2206, Median [3, 9]: 29.1 nmol l^–1 | Plasma MK-2206, Range [3, 9]: 0.687–41.1 nmol l^–1 | Plasma MK-2206, Median [3, 10]: 9.08 nmol l^–1 | Plasma MK-2206, Range [3, 10]: 0.736–26.7 nmol l^–1 | Plasma MK-2206, Median [3, 11]: 37.6 nmol l^–1 | Plasma MK-2206, Range [3, 11]: 20.3–50.9 nmol l^–1 | IC50 (AKT1): […] | IC50 (AKT2): 12 nM | IC50 (AKT3): 65 nM | main toxicities (patients; ref Biondo et al, 2011, Yap et al): rash, nausea, vomiting, diarrhoea, and hyperglycaemia | RP2D (patients; single agent, weekly, ref Biondo et al, 2011): 135 to 200 mg | half-life [4]: 40 to 100 h

O=C(O)CC[C@H]1CC[C@@](c2cc(F)ccc2F)(S(=O)(=O)c2ccc(Cl)cc2)CC1 [MK-0752]
Plasma MK-0752, Median [5, 14]: 8.06 μmol l^–1 | Plasma MK-0752, Range [5, 14]: 1.49–11.6 μmol l^–1 | Plasma MK-0752, Median ([5]; cycle 1 day 8, Dalotuzumab (10 mg kg^–1 QW)+MK-0752 (1800 mg QW), N=11): 1.63 μmol l^–1 | plasma trough levels, patients receiving 7.5 mg kg^–1 vs 10 mg kg^–1 dalotuzumab ([5]; weekly dosing with 1800 mg MK-0752): comparable | main toxicities (patients; ref Krop et al, 2012): fatigue, nausea, and diarrhoea
